Laboratory results as given in ChEMBL document CHEMBL4825662 (J Med Chem, 2021).
≈ marks a conversion by molar mass, not a printed value.

Key:
[1] = Drug metabolism in rat liver microsomes assessed as metabolite M1 formation at 10 uM incubated for 60 mins by HPLC method; assay type: ADME, Microsome; settings: 1 h
How it was run: (§1)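 Compound at 10 μM was incubated with rat or human liver microsomes. Sites of metabolism were proposed from mass spectral fragmentation patterns.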

[2] = Intrinsic clearance in human liver microsomes preincubated followed by NADPH addition and measured up to 45 mins by LC-MS/MS analysis; assay type: ADME, Microsome
[3] = Intrinsic clearance in Sprague-Dawley rat liver microsomes preincubated followed by NADPH addition and measured up to 45 mins by LC-MS/MS analysis; assay type: ADME, Microsome
[4] = Half life in human liver microsomes preincubated followed by NADPH addition and measured up to 45 mins by LC-MS/MS analysis; assay type: ADME, Microsome
[5] = Volume of distribution at steady state in CD1 mouse at 1 mg/kg, iv measured after 0.083 to 24 hrs by UHPLC-TOF method; assay type: ADME, organism-based; settings: in vivo, time 0.083-24 hrs, read-out: Vdss
How it was run: (§2)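 Male CD-1 mice, acclimatized and individually housed, dosed IV and PO as amorphous-solid suspension. Terminal cardiac-puncture blood into heparinized tubes on wet ice, centrifuged at 4 °C within 15 min; plasma snap-frozen at −20 °C. IV arm sampled 2 min–24 h, oral arm 5 min–24 h. Plasma analysed by UHPLC-quadrupole-TOF MS.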

[6] = Cmax in Sprague-Dawley rat at 5 mg/kg, po administered via gavage measured after 0.02 to 24 hrs by tandem liquid chromatography/mass spectrometry; assay type: ADME, organism-based; parameters: route oral, dose 5 mg/kg, time upper 24 hrs, time lower 0.02 hrs; settings: in vivo
How it was run: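 Male Sprague–Dawley rats weighing 200–250 g, 3 per route, were used. The i.v. bolus was 1 mg/kg at 1 mg/mL in 40:60 dimethylacetamide/saline. Oral gavage doses were 5 or 10 mg/kg at 5 mg/mL in 1% methyl cellulose with 0.1% Tween 80. Heparinized blood was taken at 0.02–24 h (ten time points). Plasma was analyzed by LC-MS/MS after acetonitrile precipitation.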

[7] = Half life in Beagle dog liver microsomes preincubated followed by NADPH addition and measured up to 45 mins by LC-MS/MS analysis
Human orthopneumovirus [8] = experiment: Antiviral activity against Respiratory syncytial virus A2 infected in African green monkey Vero cells by Plaque reduction assay; assay type: functional, organism-based
[9] = Protein binding in dog plasma assessed as unbound fraction at 5 uM by LC-MS/MS analysis based equilibrium dialysis method; assay type: ADME, cell-free, Canis lupus familiaris
[10] = Clearance in Sprague-Dawley rat at 1 mg/kg, iv administered […] measured after 0.02 to 24 hrs by tandem liquid chromatography/mass spectrometry; assay type: ADME, organism-based; settings: in vivo, time 0.02-24 hrs
[11] = Clearance in CD1 mouse at 1 mg/kg, iv measured after 0.083 to 24 hrs by UHPLC-TOF method; assay type: ADME, organism-based; settings: in vivo, time 0.083-24 hrs
[12] = Half life in Sprague-Dawley rat liver microsomes preincubated followed by NADPH addition and measured up to 45 mins by LC-MS/MS analysis; assay type: ADME, Microsome
[13] = Drug metabolism in human liver microsomes assessed as metabolite M1 formation at 10 uM incubated for 60 mins by HPLC method; assay type: ADME, Microsome; settings: 1 h; how it was run: as §1
[14] = Apparent permeability of compound in wild type MDCK at 10 uM incubated for 1 hr by LC-MS/MS assay; assay type: ADME, Canis lupus familiaris; settings: dog
[15] = Oral bioavailability in Sprague-Dawley rat at 10 mg/kg administered via gavage measured after 0.02 to 24 hrs by tandem liquid chromatography/mass spectrometry; assay type: ADME, organism-based; settings: in vivo, time 0.02-24 hrs
How it was run: (§3)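 Male Sprague–Dawley rats (200–250 g), 3 per route. IV bolus at 1 mg/kg, 1 mg/mL in 40:60 dimethylacetamide/saline; oral gavage at 5 or 10 mg/kg, 5 mg/mL in 1% methyl cellulose, 0.1% Tween 80 in water. Serial blood at 0.02–24 h (ten points) into heparin, spun at 4 °C, plasma frozen; acetonitrile protein precipitation, ESI LC-MS/MS with matrix curve and internal standards.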

[16] = Intrinsic clearance in Beagle dog liver microsomes preincubated followed by NADPH addition and measured up to 45 mins by LC-MS/MS analysis; assay type: ADME, Canis lupus familiaris, Microsome
[17] = Kinetic solubility of compound in PBS at 200 uM at pH 7.4 by LC-MS/LC-UV analysis; assay type: physicochemical; settings: read-out: Kinetic_solubility
How it was run: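 Compound added from DMSO into PBS pH 7.4; precipitation measured across a range of concentrations.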

[18] = Cytotoxicity against African green monkey Vero cells by MTT assay; assay type: cell-based; settings: chlorocebus sabaeus
How it was run: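 Viability was assessed by MTT after culture with compound at 0.01 nM to 100 μM, run in parallel with plaque reduction assays. Values are the average of at least two testing occasions.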

[19] = Thermodynamic solubility in PBS at 1 to 100 uM at pH 7.4 by HPLC-UV method; assay type: physicochemical; settings: dose 1-100 µM, read-out: Therm_solubility
[20] = Volume of distribution at steady state in Sprague-Dawley rat at 1 mg/kg, iv administered […] measured after 0.02 to 24 hrs by tandem liquid chromatography/mass spectrometry; assay type: ADME, organism-based; settings: in vivo, time 0.02-24 hrs, read-out: Vdss; how it was run: as §3
[21] = Protein binding in rat plasma assessed as unbound fraction at 5 uM by LC-MS/MS analysis based equilibrium dialysis method; assay type: ADME, cell-free
[22] = Oral bioavailability in CD1 mouse at 5 mg/kg measured after 0.03 to 24 hrs by UHPLC-TOF method; assay type: ADME, organism-based; settings: in vivo, time 0.03-24 hrs; how it was run: as §2
[23] = Protein binding in human plasma assessed as unbound fraction at 5 uM by LC-MS/MS analysis based equilibrium dialysis method; assay type: ADME, cell-free
[24] = Cmax in CD1 mouse at 5 mg/kg, po measured after 0.03 to 24 hrs by UHPLC-TOF method; assay type: ADME, organism-based; parameters: route oral, time upper 24 hrs, time lower 0.03 hrs, dose 5 mg/kg; settings: in vivo
[25] = Oral bioavailability in CD1 mouse at 10 mg/kg measured after 0.03 to 24 hrs by UHPLC-TOF method; assay type: ADME, organism-based; settings: in vivo, time 0.03-24 hrs; how it was run: as §2
Human orthopneumovirus [26] = experiment: Antiviral activity against Respiratory syncytial virus A2 by Plaque reduction assay; assay type: functional, organism-based
How it was run: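 Vero cells were infected with RSV A2 for 48 h with compound at 0.01 nM to 100 μM. Plaques were detected by immunostaining. Values are the average of at least two testing occasions.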

[27] = Half life in CD1 mouse at 10 mg/kg, po measured after 0.083 to 24 hrs by UHPLC-TOF method; assay type: ADME, organism-based; settings: in vivo, time 0.083-24 hrs
[28] = Apparent permeability across basolateral side to apical side in MDCK-MDR1 cells at 10 uM measured at 60 mins by LC-MS/MS analysis; assay type: ADME, cell-based, Canis lupus familiaris; settings: dog
Fusion glycoprotein F0 = Fusion glycoprotein F0 (Human respiratory syncytial virus A (strain A2), UniProt P03420); experiment: Inhibition of Respiratory syncytial virus fusion protein
How it was run: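 293T cells cotransfected with codon-optimized RSV A2 F plasmid and a GAL4-responsive luciferase reporter, mixed after 24 h with a second 293T population expressing GAL4-NF-κB transactivator. Threefold serial compound dilutions present during mixing; F-mediated fusion read as luciferase after 24 h. IC₅₀ averaged over at least two testing occasions.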

[29] = Tmax in CD1 mouse at 10 mg/kg, po measured after 0.083 to 24 hrs by UHPLC-TOF method; assay type: ADME, organism-based; settings: in vivo, time 0.083-24 hrs; how it was run: as §2
[30] = Cmax in CD1 mouse at 10 mg/kg, po measured after 0.083 to 24 hrs by UHPLC-TOF method; assay type: ADME, organism-based; parameters: route oral, time 0.083-24 hrs, dose 10 mg/kg; settings: in vivo
Human orthopneumovirus [31] = experiment: Antiviral activity against Respiratory syncytial virus A2 infected in human Hep2 cells by Plaque reduction assay; assay type: functional, organism-based; settings: A2, HEp-2
How it was run: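 Hep2 cells were infected with RSV strain A2 in the presence of compound. Plaques were detected by immunostaining after 48 h. Values are the average of at least two testing occasions.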

[32] = Cytotoxicity against human Hep2 cells; assay type: cell-based; settings: HEp-2 cells
How it was run: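 Hep2 cells were cultured in parallel with the plaque assays at compound concentrations of 0.01 nM to 100 μM. Viability was read by MTT, CellTox green or CellTiter-Glo.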

[33] = Apparent permeability across apical to basolateral side in MDCK-MDR1 cells at 10 uM measured at 60 mins by LC-MS/MS analysis; assay type: ADME, cell-based, Canis lupus familiaris; settings: dog, mdck-mdr1, 1 h, 10 µM
[34] = Efflux ratio of apparent permeability in MDCK-MDR1 cells at 10 uM measured at 60 mins by LC-MS/MS analysis; assay type: ADME, cell-based, Canis lupus familiaris; settings: dog, mdck-mdr1, 1 h, 10 µM

Chain of Fusion glycoprotein F0 (P03420 26-109 limits assumed): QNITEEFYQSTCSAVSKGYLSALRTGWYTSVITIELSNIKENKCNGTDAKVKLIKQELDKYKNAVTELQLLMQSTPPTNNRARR
Chain of Fusion glycoprotein F0 (P03420 137-574 limits assumed): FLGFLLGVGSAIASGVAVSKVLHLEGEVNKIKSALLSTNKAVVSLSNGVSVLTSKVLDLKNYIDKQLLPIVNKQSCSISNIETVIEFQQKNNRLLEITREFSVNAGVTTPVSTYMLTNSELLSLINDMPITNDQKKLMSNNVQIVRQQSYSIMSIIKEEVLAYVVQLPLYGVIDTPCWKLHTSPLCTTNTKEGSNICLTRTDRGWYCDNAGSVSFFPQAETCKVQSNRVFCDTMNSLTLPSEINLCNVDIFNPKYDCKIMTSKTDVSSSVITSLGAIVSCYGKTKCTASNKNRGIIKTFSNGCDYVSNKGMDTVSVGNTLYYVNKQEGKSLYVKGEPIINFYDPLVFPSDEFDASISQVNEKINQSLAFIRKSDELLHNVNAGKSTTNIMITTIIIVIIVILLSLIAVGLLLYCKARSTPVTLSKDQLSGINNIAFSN

## CC(C)CCn1c(CN2C(=O)C3(CC3)c3ccccc32)nc2cc(CN)ccc21
[1]
  Drug metabolism: Metabolite_Detected
[2]
  intrinsic clearance (CLint): 592 µL/min
[3]
  Microsomal intrinsic clearance: < 19 µL/min
[4]
  half-life: 5 min
[5]
  Vd: 34 L/kg
[6]
  Cmax: 6 ng/mL
[7]
  half-life: > 1.67 h
Human orthopneumovirus [8]
  EC50: 31 nM
[9]
  fraction unbound at 5 µM: 0.1
[10]
  clearance: 98 mL/min/kg
[11]
  clearance: 98 mL/min/kg
[12]
  half-life: > 1.58 h
[13]
  Drug metabolism: Metabolite_Detected
[14]
  Papp at 1 h, 10 µM: 12 ×10⁻⁶ cm/s
[15]
  bioavailability: 4%
[16]
  intrinsic clearance: < 28 µL/min
[17]
  solubility kinetic at 200 µM: 155 µM (≈ 60.2 µg/mL)
[18]
  CC50: 15300 nM
[19]
  solubility thermodynamic: 155 µM (≈ 60.2 µg/mL)
[20]
  Vd: 34 L/kg
[21]
  fraction unbound at 5 µM: 0.1
[22]
  bioavailability: 4%
[23]
  fraction unbound at 5 µM: 0.07
[24]
  Cmax: 6 ng/mL

## CC(C)CCn1c(CN2C(=O)C3(CC3)c3cccnc32)nc2cc(CN)ccc21
[2]
  intrinsic clearance (CLint): 177 µL/min
[3]
  Microsomal intrinsic clearance: 328 µL/min
[25]
  bioavailability: 18.1%
[5]
  Vd: 4.5 L/kg
Human orthopneumovirus [26]
  EC50: 4.1 nM
[27]
  half-life: 1 h
[28]
  Papp B→A at 1 h, 10 µM: 0.1 ×10⁻⁶ cm/s
Fusion glycoprotein F0
  IC50: 0.9 nM
[11]
  clearance: 81.1 mL/min/kg
[29]
  Tmax: 2 h
[30]
  Cmax: 200 ng/mL
[16]
  intrinsic clearance: 71.3 µL/min

## CC(C)CCn1c(CN2C(=O)C3(CCOCC3)c3ccccc32)nc2cc(CN)ccc21
Human orthopneumovirus [26]
  EC50: 3.4 nM
Fusion glycoprotein F0
  IC50: 0.69 nM

## CC(C)CCn1c(CN2C(=O)C3(CCCC3)c3ccncc32)nc2cc(CN)ccc21
[2]
  intrinsic clearance (CLint): 488 µL/min
[3]
  Microsomal intrinsic clearance: < 31 µL/min
[4]
  half-life: 6 min
[7]
  half-life: > 1.67 h
Human orthopneumovirus [8]
  EC50: 310 nM
[9]
  fraction unbound at 5 µM: 0.14
[12]
  half-life: > 1.48 h
[14]
  Papp at 1 h, 10 µM: 11 ×10⁻⁶ cm/s
[16]
  intrinsic clearance: < 28 µL/min
[17]
  solubility kinetic at 200 µM: 160 µM (≈ 66.8 µg/mL)
[18]
  CC50: 23100 nM
[21]
  fraction unbound at 5 µM: 0.24
[23]
  fraction unbound at 5 µM: 0.17

## CC(=O)NCc1ccc2c(c1)nc(CN1C(=O)C3(CC3)c3ccc(F)cc31)n2CCCC(F)(F)F
Human orthopneumovirus [31]
  EC50: 107 nM
[32]
  CC50: > 20000 nM

## CC(C)CCn1c(CN2C(=O)C3(CC3)c3cccc(F)c32)nc2cc(CN)ccc21
[2]
  intrinsic clearance (CLint): 7 µL/min
[3]
  Microsomal intrinsic clearance: 37.8 µL/min
[6]
  Cmax: 31.3 ng/mL
[33]
  Papp: 0.19 10^-6 cm/s
Human orthopneumovirus [8]
  EC50: 40.8 nM
[9]
  fraction unbound at 5 µM: 0.147
[10]
  clearance: 108 mL/min/kg
[15]
  bioavailability: 8.8%
[16]
  intrinsic clearance: 2.23 µL/min
[18]
  CC50: 31100 nM
[34]
  Ratio: 227
[19]
  solubility thermodynamic: 1230 µM (≈ 500 µg/mL)
[20]
  Vd: 11.9 L/kg
[21]
  fraction unbound at 5 µM: 0.104
[23]
  fraction unbound at 5 µM: 0.42

## CC(=O)N1CC2(C1)C(=O)N(Cc1nc3cc(CN)ccc3n1CCC(C)C)c1ccccc12
Human orthopneumovirus [26]
  EC50: 2.2 nM
Fusion glycoprotein F0
  IC50: 1.1 nM
